Assays:
[1] = target: T1, Neprilysin (Oryctolagus cuniculus, UniProt P08049); test: In vitro inhibition of neutral endopeptidase
T1 sequence (P08049 whole entry): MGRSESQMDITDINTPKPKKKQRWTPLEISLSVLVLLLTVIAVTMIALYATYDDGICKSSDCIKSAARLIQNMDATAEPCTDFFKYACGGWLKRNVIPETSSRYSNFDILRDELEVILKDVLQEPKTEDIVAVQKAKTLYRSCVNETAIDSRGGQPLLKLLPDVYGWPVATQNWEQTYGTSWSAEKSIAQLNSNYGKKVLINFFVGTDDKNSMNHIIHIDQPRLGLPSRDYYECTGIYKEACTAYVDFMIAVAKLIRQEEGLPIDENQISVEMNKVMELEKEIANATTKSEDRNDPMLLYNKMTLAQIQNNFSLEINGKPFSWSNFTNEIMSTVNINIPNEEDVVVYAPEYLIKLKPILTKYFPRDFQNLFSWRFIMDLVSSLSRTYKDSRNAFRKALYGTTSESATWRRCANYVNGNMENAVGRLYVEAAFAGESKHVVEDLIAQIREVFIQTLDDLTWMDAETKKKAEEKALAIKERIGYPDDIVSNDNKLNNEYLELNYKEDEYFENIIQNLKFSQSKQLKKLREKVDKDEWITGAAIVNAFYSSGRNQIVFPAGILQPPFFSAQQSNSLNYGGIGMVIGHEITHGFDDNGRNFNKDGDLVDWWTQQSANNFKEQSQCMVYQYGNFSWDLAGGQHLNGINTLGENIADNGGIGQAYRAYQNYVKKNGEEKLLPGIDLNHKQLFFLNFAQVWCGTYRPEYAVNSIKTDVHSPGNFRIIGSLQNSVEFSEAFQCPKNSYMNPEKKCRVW
In short: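 NEP purified from rabbit kidney, 1 pmol/100 µL final, preincubated 15 min at 25 °C with increasing inhibitor concentrations in 50 mM Tris-HCl pH 7.4. Substrate [3H]-D-Ala2-Leu-enkephalin at 20 nM final, 30 min; stopped with 0.5 M HCl. [3H]Tyr-D-Ala-Gly separated on polystyrene beads and counted by scintillation. IC50 is the mean ± SEM of three independent experiments run in triplicate.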

[2] = target: T2, Angiotensin-converting enzyme (Rattus norvegicus, UniProt P47820); test: In vitro inhibition of rat angiotensin I converting enzyme
T2 sequence (P47820 whole entry): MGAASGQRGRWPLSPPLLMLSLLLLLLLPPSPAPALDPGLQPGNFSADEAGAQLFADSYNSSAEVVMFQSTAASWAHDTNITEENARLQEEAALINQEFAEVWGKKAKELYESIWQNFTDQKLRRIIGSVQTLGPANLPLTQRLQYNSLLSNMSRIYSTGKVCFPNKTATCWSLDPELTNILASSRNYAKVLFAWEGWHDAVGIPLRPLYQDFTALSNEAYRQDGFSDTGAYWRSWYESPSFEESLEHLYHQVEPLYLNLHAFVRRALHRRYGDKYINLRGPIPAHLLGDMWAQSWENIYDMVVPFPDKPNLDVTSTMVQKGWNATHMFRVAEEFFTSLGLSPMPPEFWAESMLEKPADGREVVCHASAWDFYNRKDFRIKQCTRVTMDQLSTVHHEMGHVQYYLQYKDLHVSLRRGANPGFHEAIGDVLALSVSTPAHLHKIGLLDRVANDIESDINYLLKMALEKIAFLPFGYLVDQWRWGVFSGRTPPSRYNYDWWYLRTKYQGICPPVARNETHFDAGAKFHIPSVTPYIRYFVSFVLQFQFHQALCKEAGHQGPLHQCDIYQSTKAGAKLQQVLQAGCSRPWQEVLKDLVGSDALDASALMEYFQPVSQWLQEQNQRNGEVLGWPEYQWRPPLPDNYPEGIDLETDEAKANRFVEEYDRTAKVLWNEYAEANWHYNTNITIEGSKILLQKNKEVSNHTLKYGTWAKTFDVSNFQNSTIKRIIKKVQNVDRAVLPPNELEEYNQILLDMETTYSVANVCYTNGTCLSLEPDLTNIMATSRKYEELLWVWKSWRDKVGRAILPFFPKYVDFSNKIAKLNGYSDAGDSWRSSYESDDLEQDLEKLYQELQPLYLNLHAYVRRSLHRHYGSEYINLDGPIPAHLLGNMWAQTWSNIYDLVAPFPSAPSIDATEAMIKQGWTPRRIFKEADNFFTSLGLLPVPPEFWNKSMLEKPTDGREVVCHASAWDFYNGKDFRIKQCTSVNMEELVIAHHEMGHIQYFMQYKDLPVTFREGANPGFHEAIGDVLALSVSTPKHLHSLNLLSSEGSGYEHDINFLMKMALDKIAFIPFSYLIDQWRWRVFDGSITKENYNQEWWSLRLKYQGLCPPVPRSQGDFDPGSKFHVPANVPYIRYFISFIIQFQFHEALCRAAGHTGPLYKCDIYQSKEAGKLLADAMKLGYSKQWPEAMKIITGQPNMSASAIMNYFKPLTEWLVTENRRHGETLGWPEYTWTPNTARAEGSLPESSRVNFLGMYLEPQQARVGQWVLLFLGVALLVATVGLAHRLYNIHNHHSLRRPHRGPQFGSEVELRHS
In short: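 ACE purified from rat testis, 0.02 pmol/100 µL final, preincubated 15 min at 37 °C with varying inhibitor in 50 mM Tris-HCl pH 8.0. N-Cbz-Phe-His-Leu added to 0.05 mM final, 15 min; stopped with 2 M NaOH. His-Leu measured fluorimetrically (ex 365, em 495 nm) against a His-Leu calibration curve. IC50 is the mean ± SEM of three experiments in triplicate.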

[3] = target: T3, Neprilysin (Mus musculus) (UniProt Q61391); test: In vivo percent inhibition activity against kidney Neutral endopeptidase 2 hr after oral administration of a dose of 2.6 x 10e-5 mol/kg; type: organism-based
T3 sequence (whole entry): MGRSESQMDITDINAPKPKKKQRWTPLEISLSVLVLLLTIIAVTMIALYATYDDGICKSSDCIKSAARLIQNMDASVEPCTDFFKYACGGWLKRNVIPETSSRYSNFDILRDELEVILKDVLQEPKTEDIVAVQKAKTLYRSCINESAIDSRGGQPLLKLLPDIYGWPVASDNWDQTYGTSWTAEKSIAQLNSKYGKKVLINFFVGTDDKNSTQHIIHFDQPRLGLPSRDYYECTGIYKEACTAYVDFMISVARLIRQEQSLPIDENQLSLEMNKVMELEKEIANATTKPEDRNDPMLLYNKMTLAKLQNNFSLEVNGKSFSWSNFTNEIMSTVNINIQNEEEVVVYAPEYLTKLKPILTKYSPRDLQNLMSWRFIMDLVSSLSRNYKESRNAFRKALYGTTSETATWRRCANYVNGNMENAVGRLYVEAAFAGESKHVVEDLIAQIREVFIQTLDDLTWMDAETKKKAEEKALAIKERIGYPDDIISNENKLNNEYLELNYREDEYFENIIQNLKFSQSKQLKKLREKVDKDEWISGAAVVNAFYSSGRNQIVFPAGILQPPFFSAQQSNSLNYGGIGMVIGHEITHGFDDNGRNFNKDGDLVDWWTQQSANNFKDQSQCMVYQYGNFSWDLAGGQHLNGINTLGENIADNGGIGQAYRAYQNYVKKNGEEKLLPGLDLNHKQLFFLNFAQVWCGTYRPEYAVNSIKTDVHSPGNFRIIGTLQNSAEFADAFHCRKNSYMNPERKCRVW
In short: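 Mice given a single oral dose in 10% ethanol/10% cremophor/80% water; kidneys taken 2 h later and homogenized at 4 °C in 50 mM Tris-HCl pH 7.4. Membrane fraction (100000g) preincubated 5 min at 25 °C with bestatin and captopril, then incubated 10 min with [3H]-D-Ala2-Leu-enkephalin (2 × 10^-8 M). [3H]Tyr-D-Ala-Gly counted; blanks contained 10^-5 M retrothiorphan.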

Compound | IC50 [1] [nM] | IC50 [2] [nM] | inhibition [3] [%]
COc1ccc(C[C@H](S)C(=O)NCC(=O)N2[C@@H](c3ccccc3O)CC[C@H]2C(=O)O)cc1 | 2.2 | 0.42 | –
Cc1ccccc1[C@@H]1CCC(C(=O)O)N1C(=O)CNC(=O)[C@@H](S)Cc1ccccc1 (single isomer, unassigned; 17) | 8.5 | 33 | –
O=C(NCC(=O)N1[C@@H](c2ccccc2O)CC[C@H]1C(=O)O)C(S)Cc1ccc(Cl)cc1 (some centres not stated) | 1.2 | 0.9 | –
NCCCCC(S)C(=O)NCC(=O)N1[C@@H](c2ccccc2)CC[C@H]1C(=O)O (some centres not stated) | 500 | 403 | –
O=C(NCC(=O)N1[C@@H](c2cccc(O)c2)CC[C@H]1C(=O)O)[C@@H](S)Cc1cccc(O)c1 | 4.3 | 3.2 | –
Cc1cccc([C@H]2CC[C@@H](C(=O)O)N2C(=O)CNC(=O)[C@@H](S)Cc2ccccc2)c1 | 2.3 | 6.2 | –
O=C(O)c1ccc(CC(S)C(=O)NCC(=O)N2[C@@H](c3ccccc3O)CC[C@H]2C(=O)O)cc1 (some centres not stated) | 62 | 5.3 | –
Cc1ccccc1[C@@H]1CCC(C(=O)O)N1C(=O)CNC(=O)[C@@H](S)Cc1ccc(O)cc1 (single isomer, unassigned) | 5.1 | 12.5 | –
C[C@H](NC(=O)[C@@H](S)Cc1ccccc1)C(=O)N1[C@@H](c2ccccc2)CC[C@H]1C(=O)O | 10 | 45 | –
O=C(NCC(=O)N1[C@@H](c2ccccc2O)CC[C@H]1C(=O)O)[C@@H](S)Cc1ccccc1 | 1 | 0.5 | –
Cc1cccc(C2CCC(C(=O)O)N2C(=O)CNC(=O)[C@@H](S)Cc2ccc(O)cc2)c1 (some centres not stated) | 1.5 | 3.1 | –
O=C(NCC(=O)N1[C@@H](c2cccc(O)c2)CC[C@H]1C(=O)O)C(S)Cc1ccc(F)cc1 (some centres not stated) | 5.3 | 3.8 | –
CC[C@H](C)C(S)C(=O)NCC(=O)N1[C@@H](c2ccccc2)CC[C@H]1C(=O)O (some centres not stated) | 50 | 3.7 | –
COc1ccc(C[C@H](S)C(=O)NCC(=O)N2[C@@H](c3ccccc3OC)CC[C@H]2C(=O)O)cc1 | 2.5 | 2.2 | –
O=C(NCC(=O)N1[C@@H](c2cccc(O)c2)CC[C@H]1C(=O)O)[C@@H](S)Cc1ccccc1 | 2.4 | 1.5 | –
O=C(NCC(=O)N1[C@@H](c2ccccc2)CC[C@H]1C(=O)O)[C@@H](S)Cc1ccc(O)cc1 | 3.4 | 4.2 | –
Nc1ccc(C[C@H](S)C(=O)NCC(=O)N2[C@@H](c3ccccc3)CC[C@H]2C(=O)O)cc1 | 1.8 | 3.5 | –
Nc1ccc([C@H]2CC[C@@H](C(=O)O)N2C(=O)CNC(=O)[C@@H](S)Cc2ccc(O)cc2)cc1 | 26 | 23 | –
O=C(NCC(=O)N1[C@@H](c2ccccc2)CC[C@H]1C(=O)O)[C@H](S)Cc1ccccc1 | 3.2 | 25 | –
COc1ccccc1[C@H]1CC[C@@H](C(=O)O)N1C(=O)CNC(=O)[C@@H](S)Cc1ccc(O)cc1 | 3.4 | 4.5 | –
Cc1ccccc1[C@@H]1CCC(C(=O)O)N1C(=O)CNC(=O)[C@@H](S)Cc1ccccc1 (single isomer, unassigned; 18) | 17 | 48 | –
Cc1ccccc1C1CC[C@H](C(=O)O)N1C(=O)CNC(=O)[C@@H](S)Cc1ccccc1 (single isomer, unassigned) | 25 | 112 | –
O=C(NCC(=O)N1[C@@H](c2ccc(O)cc2)CC[C@H]1C(=O)O)[C@@H](S)Cc1ccc(O)cc1 | 6.36 | 0.46 | 25
